≈ marks a conversion by molar mass, not a printed value.
How the values were obtained:
[1] = target: T1, Prostaglandin E2 receptor EP1 subtype (Homo sapiens) (UniProt P34995); test: Antagonist activity human EP1 receptor assessed as inhibition of PGE2-induced effect at 1 uM by reporter gene assay relative to control
T1 sequence (whole entry): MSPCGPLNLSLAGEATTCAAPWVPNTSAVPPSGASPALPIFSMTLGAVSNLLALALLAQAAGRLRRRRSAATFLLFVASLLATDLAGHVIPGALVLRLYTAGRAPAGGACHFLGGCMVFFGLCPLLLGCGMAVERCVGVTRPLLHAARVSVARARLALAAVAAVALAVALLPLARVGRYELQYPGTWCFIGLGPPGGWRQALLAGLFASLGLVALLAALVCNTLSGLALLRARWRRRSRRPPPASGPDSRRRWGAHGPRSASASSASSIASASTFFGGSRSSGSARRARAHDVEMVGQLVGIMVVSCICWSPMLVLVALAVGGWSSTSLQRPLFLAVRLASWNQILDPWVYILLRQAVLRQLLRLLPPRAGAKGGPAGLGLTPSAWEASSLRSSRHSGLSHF

[2] = target: T2, Prostaglandin E2 receptor EP1 subtype (Homo sapiens, UniProt P34995); test: Antagonist activity human EP1 receptor assessed as inhibition of PGE2-induced effect by reporter gene assay
T2 sequence (P34995 whole entry): T1 sequence (whole entry)
Summary of the method: (§1)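 Human EP1 receptor-expressing recombinant cells stimulated with PGE2; antagonism read out by reporter-gene assay or by intracellular Ca2+ release; IC50 in nM.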

Cytochrome P450 3A4 = Cytochrome P450 3A4 (Homo sapiens, UniProt P08684); test: Inhibition of human CYP3A4; type: ADME
[3] = Apparent permeability in MDCK cells; type: ADME, cell-based, Canis lupus familiaris; settings: dog
Summary of the method: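 Epithelial permeability across Madin–Darby canine kidney cell monolayer, with atenolol as reference.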

albumin = albumin (Homo sapiens, UniProt P02768); test: Binding affinity to albumin in plasma (unknown origin); type: ADME; settings: read-out: PPB (converted)
[4] = Cmax in rat at 10 mg/kg, po; type: ADME, organism-based; set-up: dose 10 mg/kg, route oral; settings: in vivo
Summary of the method: (§2)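 Rats (n = 3) given single oral dose, 10 mg/kg; plasma Cmax, AUC and bioavailability derived from pharmacokinetic profile.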

[5] = target: T3, Prostaglandin E2 receptor EP3 subtype (Homo sapiens, UniProt P43115); test: Binding affinity to human EP3 receptor
T3 sequence (P43115 whole entry): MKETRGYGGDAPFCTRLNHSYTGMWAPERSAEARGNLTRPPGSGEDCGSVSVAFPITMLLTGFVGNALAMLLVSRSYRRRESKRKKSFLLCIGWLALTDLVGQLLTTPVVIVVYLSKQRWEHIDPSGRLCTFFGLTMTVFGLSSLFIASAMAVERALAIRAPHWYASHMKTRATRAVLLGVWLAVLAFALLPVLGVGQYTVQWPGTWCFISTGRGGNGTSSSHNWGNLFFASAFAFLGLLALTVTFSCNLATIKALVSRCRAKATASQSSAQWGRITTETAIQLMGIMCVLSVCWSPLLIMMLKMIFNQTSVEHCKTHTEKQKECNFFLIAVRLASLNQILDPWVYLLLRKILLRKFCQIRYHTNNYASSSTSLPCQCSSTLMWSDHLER

Cytochrome P450 2C19 = Cytochrome P450 2C19 (Homo sapiens, UniProt P33261); test: Inhibition of human CYP2C19; type: ADME
Cytochrome P450 1A2 = target: T4, Cytochrome P450 1A2 (Homo sapiens, UniProt P05177); test: Inhibition of human CYP1A2; type: ADME
T4 sequence (P05177 whole entry): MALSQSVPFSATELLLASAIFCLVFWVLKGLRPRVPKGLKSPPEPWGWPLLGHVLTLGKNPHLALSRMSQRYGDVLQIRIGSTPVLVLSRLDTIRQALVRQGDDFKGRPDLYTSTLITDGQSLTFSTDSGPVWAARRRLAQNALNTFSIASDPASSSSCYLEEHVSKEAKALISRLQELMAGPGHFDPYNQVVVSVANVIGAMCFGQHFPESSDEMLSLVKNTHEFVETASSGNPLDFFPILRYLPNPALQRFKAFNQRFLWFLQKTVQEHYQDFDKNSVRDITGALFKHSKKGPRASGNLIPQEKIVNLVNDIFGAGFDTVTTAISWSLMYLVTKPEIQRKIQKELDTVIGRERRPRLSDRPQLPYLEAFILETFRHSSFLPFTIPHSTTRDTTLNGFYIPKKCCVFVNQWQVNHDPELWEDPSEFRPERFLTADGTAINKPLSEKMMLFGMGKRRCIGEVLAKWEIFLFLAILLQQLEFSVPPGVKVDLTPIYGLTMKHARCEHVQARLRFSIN

Cytochrome P450 2C9 = Cytochrome P450 2C9 (Homo sapiens, UniProt P11712); test: Inhibition of human CYP2C9; type: ADME
[6] = Intrinsic clearance in rat liver microsomes; type: ADME; settings: read-out: CLH
Summary of the method: (§3)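 Rat or human hepatic microsomes; test compound at 0.5 µM; CLint calculated from elimination ratio between 0 and 20 min; expressed as ml/min/kg.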

Cytochrome P450 2D6 = Cytochrome P450 2D6 (Homo sapiens, UniProt P10635); test: Inhibition of human CYP2D6; type: ADME
[7] = Solubility of the compound at pH 1.2; type: physicochemical; settings: buffer
Summary of the method: (§4)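 Solubility measured in aqueous buffer at pH 1.2 and pH 6.8; reported in […].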

Salmonella typhimurium = test: Genotoxicity in Salmonella typhimurium TA98 by Ames test; type: toxicity, organism-based; settings: salmonella enterica subsp. enterica serovar typhimurium
Summary of the method: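 Bacterial reverse mutation (Ames) test in amino acid-requiring Salmonella typhimurium TA98, detecting point mutations.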

[8] = AUC (0 to infinity) in rat at 10 mg/kg, po; type: ADME, organism-based; set-up: time infinity, dose 10 mg/kg, route oral; settings: plasma; summary of the method: as §2
[9] = Oral bioavailability in rat at 10 mg/kg; type: ADME, organism-based; settings: in vivo; summary of the method: as §2
[10] = target: Prostaglandin E2 receptor EP2 subtype (Homo sapiens, UniProt P43116); test: Binding affinity to human EP2 receptor
[11] = Solubility of the compound in water; type: physicochemical
[12] = target: T2, Prostaglandin E2 receptor EP1 subtype; test: Antagonist activity human EP1 receptor assessed as inhibition of PGE2-induced intracellular Ca2+ release by cell-based assay; type: functional; summary of the method: as §1
[13] = target: Prostaglandin E2 receptor EP4 subtype (Homo sapiens, UniProt P35408); test: Binding affinity to human EP4 receptor
[14] = Intrinsic clearance in human liver microsomes; type: ADME; settings: read-out: CLH; summary of the method: as §3
[15] = target: T2, Prostaglandin E2 receptor EP1 subtype; test: Binding affinity to human EP1 receptor
[16] = Solubility of the compound at pH 6.8; type: physicochemical; settings: buffer; summary of the method: as §4
Thromboxane A2 receptor = target: T5, Thromboxane A2 receptor (Homo sapiens, UniProt P21731); test: Inhibition of TP receptor (unknown origin)
T5 sequence (P21731 whole entry): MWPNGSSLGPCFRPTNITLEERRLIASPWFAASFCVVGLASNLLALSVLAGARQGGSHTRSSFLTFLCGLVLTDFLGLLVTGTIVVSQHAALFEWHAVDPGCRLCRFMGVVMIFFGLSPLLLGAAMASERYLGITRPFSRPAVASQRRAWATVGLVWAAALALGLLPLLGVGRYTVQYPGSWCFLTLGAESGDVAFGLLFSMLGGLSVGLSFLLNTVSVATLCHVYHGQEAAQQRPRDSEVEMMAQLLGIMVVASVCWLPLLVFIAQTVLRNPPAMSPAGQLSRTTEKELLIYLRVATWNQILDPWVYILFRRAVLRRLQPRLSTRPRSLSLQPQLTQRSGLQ

albumin, sequence (P02768 whole entry): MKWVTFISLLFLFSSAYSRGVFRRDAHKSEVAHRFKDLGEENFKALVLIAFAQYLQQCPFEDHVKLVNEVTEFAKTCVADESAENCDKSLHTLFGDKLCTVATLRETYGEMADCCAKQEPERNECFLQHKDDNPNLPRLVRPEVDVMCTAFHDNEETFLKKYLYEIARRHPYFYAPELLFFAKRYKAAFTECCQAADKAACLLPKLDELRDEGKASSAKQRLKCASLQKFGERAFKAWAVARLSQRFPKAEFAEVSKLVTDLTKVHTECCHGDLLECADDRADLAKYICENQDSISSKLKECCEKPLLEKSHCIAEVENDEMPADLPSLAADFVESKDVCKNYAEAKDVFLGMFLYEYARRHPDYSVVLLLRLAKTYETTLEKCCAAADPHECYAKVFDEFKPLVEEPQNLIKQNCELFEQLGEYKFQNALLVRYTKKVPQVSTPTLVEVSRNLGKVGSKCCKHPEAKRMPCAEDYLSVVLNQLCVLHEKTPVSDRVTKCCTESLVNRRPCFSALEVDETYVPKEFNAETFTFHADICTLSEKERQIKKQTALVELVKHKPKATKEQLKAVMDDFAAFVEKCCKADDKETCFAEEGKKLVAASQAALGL
Cytochrome P450 2D6, sequence (P10635 whole entry): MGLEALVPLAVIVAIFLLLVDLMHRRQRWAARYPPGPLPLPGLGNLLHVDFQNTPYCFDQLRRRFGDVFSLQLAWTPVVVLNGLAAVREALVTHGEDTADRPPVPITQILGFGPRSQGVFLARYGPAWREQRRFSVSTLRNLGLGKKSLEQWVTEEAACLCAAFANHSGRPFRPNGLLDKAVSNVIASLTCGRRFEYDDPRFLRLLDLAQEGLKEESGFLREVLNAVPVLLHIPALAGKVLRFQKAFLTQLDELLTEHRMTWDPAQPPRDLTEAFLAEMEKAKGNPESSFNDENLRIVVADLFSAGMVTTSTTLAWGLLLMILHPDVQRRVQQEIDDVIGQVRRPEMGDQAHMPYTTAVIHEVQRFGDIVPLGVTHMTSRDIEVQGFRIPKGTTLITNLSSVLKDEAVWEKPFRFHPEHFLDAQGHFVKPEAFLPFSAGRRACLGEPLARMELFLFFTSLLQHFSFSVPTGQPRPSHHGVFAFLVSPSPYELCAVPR
Cytochrome P450 3A4, sequence (P08684 whole entry): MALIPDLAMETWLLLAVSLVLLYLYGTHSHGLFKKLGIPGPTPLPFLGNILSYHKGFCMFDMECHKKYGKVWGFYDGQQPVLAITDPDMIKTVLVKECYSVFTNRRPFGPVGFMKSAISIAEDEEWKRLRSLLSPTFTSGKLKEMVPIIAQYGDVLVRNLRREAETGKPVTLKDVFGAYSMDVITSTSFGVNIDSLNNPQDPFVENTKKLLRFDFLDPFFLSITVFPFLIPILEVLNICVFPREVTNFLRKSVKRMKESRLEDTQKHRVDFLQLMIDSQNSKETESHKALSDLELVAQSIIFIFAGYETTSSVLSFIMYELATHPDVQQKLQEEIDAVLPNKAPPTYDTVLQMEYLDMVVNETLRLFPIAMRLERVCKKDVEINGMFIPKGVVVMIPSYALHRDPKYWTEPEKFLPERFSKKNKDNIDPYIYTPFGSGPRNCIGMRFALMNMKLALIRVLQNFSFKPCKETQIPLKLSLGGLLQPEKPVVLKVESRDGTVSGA
Cytochrome P450 2C9, sequence (P11712 whole entry): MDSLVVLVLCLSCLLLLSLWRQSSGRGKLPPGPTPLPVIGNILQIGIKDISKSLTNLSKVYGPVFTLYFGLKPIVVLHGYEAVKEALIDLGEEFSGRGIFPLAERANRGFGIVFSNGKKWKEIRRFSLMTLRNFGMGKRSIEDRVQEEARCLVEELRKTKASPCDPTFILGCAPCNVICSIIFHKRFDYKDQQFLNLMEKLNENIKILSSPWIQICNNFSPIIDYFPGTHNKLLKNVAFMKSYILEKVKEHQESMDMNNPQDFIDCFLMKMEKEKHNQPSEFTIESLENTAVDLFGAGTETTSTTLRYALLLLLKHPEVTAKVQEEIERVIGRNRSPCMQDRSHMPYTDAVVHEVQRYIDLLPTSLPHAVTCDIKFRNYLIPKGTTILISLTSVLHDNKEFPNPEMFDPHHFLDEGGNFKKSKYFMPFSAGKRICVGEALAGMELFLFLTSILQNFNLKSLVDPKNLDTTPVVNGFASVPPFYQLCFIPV
Prostaglandin E2 receptor EP2 subtype, sequence (P43116 whole entry): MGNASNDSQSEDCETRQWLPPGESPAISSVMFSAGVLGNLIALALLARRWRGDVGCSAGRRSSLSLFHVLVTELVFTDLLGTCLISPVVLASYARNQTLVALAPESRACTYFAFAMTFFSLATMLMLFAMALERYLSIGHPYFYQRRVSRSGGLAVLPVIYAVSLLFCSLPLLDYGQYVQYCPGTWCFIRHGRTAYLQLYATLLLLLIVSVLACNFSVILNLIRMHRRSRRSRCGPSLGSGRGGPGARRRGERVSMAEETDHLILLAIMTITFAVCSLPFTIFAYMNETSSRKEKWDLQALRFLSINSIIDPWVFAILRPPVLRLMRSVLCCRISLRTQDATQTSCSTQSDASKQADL
Cytochrome P450 2C19, sequence (P33261 whole entry): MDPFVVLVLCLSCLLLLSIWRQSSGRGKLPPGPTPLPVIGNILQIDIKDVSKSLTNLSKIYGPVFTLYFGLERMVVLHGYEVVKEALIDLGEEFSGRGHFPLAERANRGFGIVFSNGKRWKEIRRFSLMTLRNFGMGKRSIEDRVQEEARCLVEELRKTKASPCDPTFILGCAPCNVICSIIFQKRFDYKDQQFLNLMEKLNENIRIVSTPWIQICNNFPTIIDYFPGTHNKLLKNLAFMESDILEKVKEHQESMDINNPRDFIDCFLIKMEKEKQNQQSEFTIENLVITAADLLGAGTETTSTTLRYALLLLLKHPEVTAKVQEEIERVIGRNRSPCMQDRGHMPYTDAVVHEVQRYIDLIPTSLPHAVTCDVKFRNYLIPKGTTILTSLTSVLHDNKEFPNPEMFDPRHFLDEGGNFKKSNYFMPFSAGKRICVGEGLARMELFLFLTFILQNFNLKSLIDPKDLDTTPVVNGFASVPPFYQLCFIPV
Prostaglandin E2 receptor EP4 subtype, sequence (P35408 whole entry): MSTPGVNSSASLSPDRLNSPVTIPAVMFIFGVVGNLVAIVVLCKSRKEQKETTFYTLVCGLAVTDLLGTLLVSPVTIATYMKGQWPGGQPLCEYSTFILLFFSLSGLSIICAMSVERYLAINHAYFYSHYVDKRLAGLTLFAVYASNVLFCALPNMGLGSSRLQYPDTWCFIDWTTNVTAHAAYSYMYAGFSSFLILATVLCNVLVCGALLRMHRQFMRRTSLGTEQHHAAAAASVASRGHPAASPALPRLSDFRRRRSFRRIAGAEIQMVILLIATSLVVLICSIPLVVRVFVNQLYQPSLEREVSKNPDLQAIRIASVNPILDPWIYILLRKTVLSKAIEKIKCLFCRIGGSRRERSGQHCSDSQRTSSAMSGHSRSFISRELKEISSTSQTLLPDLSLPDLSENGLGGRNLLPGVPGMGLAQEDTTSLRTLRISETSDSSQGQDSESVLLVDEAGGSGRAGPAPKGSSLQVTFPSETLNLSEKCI

## Cc1c(-c2ccccc2)nn(-c2nc(C(=O)O)cs2)c1-c1ccc(N)cc1
[1]
  inhibition: 10%

## Cc1c(-c2ccccc2)nn(-c2nc(C(=O)O)cs2)c1-c1cccc(F)c1
[2]
  IC50: 50 nM

## O=C(O)c1csc(-n2nc(-c3ccccc3)c3oc4ccccc4c32)n1
[2]
  IC50: 20 nM

## O=C(O)c1csc(-n2nc(-c3ccccc3)c(I)c2-c2ccccc2)n1
[2]
  IC50: 130 nM

## Cc1c(-c2ccccc2)nn(-c2nc(C(=O)O)cs2)c1-c1ccsc1
[2]
  IC50: 80 nM

## Nc1c(-c2ccccc2)nn(-c2nc(C(=O)O)cs2)c1-c1ccccc1
Cytochrome P450 3A4
  IC50: > 10000 nM
[3]
  Papp: 12.2 ×10⁻⁶ cm/s
albumin
  fraction unbound: 0.01
[4]
  Cmax: 6.33 µM
[5]
  Ki: > 5000 nM
Cytochrome P450 2C19
  IC50: 6140 nM
Cytochrome P450 1A2
  IC50: 7100 nM
Cytochrome P450 2C9
  IC50: 5620 nM
[6]
  CLint scaled: 29 mL/min/kg
[2]
  IC50: 20 nM
Cytochrome P450 2D6
  IC50: > 10000 nM
[7]
  solubility: 867 µg/mL (≈ 2390 µM)
Salmonella typhimurium
  Activity: Non-toxic
[8]
  AUC(0-inf): 17.4 µM·h
[9]
  bioavailability: 26%
[10]
  Ki: > 8700 nM
[11]
  solubility: 865 µg/mL (≈ 2390 µM)
[12]
  IC50: 60 nM
[13]
  Ki: > 2700 nM
[14]
  CLint scaled: 19 mL/min/kg
[15]
  Ki: 8 nM
[16]
  solubility: 1010 µg/mL (≈ 2790 µM)
Thromboxane A2 receptor
  IC50: 200 nM

## O=C(O)c1csc(-n2nc(-c3ccccc3)c(O)c2-c2ccccc2)n1
[2]
  IC50: 60 nM

## Cc1c(-c2ccccc2)nn(-c2nc(C(=O)O)co2)c1-c1ccccc1
[1]
  inhibition: 33%

## Cc1sc(-n2nc(-c3ccccc3)c(C)c2-c2ccccc2)nc1C(=O)O
[2]
  IC50: 330 nM

## O=C(O)c1csc(-n2nc(-c3ccccc3)c(F)c2-c2ccccc2)n1
[2]
  IC50: 30 nM

## CCc1c(-c2ccccc2)nn(-c2nc(C(=O)O)cs2)c1-c1ccccc1
[1]
  inhibition: -4%

## O=C(O)c1csc(-n2nc3c(c2-c2ccccc2)CCc2ccccc2-3)n1
albumin
  fraction unbound: 0.0012
[6]
  CLint scaled: 236 mL/min/kg
[2]
  IC50: 2 nM
[11]
  solubility: 20 µg/mL (≈ 53.6 µM)
[12]
  IC50: 20 nM
[14]
  CLint scaled: 149 mL/min/kg
[16]
  solubility: 10 µg/mL (≈ 26.8 µM)

## Cc1c(-c2ccccc2)nn(-c2nc(C(=O)O)cs2)c1-c1cccs1
[2]
  IC50: 120 nM

## Cc1c(-c2ccccc2)nn(-c2ccc(C(=O)O)s2)c1-c1ccccc1
[2]
  IC50: 1000 nM

## O=C(O)c1csc(-n2nc(-c3ccccc3)c(Cl)c2-c2ccccc2)n1
[2]
  IC50: 60 nM

## O=C(O)c1csc(-n2nc(-c3ccccc3)c(C(F)(F)F)c2-c2ccccc2)n1
[2]
  IC50: 150 nM

## Cc1c(-c2ccccc2)nn(-c2nc(C(=O)O)cs2)c1-c1cncnc1
[1]
  inhibition: 24%

## O=C(O)c1csc(-n2nc(-c3ccccc3)c3c2-c2ccccc2C3)n1
albumin
  fraction unbound: 0.0032
[6]
  CLint scaled: 927 mL/min/kg
[2]
  IC50: 0.9 nM
[11]
  solubility: 4 µg/mL (≈ 11.1 µM)
[12]
  IC50: 40 nM
[14]
  CLint scaled: 425 mL/min/kg
[16]
  solubility: 57 µg/mL (≈ 159 µM)

## Cc1c(-c2ccccc2)nn(-c2nc(C(=O)O)cs2)c1-c1cccnc1
[1]
  inhibition: 34%

## Cc1c(-c2ccccc2)nn(-c2nc(C(=O)O)cs2)c1-c1ccccc1
Cytochrome P450 3A4
  IC50: > 10000 nM
[3]
  Papp: 51.6 ×10⁻⁶ cm/s
albumin
  fraction unbound: 0.0029
Cytochrome P450 2C19
  IC50: 4710 nM
Cytochrome P450 1A2
  IC50: 7930 nM
Cytochrome P450 2C9
  IC50: > 10000 nM
[6]
  CLint scaled: 15 mL/min/kg
Cytochrome P450 2D6
  IC50: > 10000 nM
Salmonella typhimurium
  Activity: Non-toxic
[10]
  Ki: > 8700 nM
[11]
  solubility: 129 µg/mL (≈ 357 µM)
[14]
  CLint scaled: 35 mL/min/kg
[16]
  solubility: 401 µg/mL (≈ 1110 µM)

## Cc1c(-c2ccccc2)nn(-c2nc(/C=C/C(=O)O)cs2)c1-c1ccccc1
[2]
  IC50: 500 nM

## Cc1c(-c2ccccc2)nn(-c2nc(C(=O)O)cs2)c1-c1cnn(C)c1
[1]
  inhibition: 8%

## O=C(O)c1csc(-n2nc(-c3ccccc3)c(Br)c2-c2ccccc2)n1
[2]
  IC50: 20 nM

## COc1c(-c2ccccc2)nn(-c2nc(C(=O)O)cs2)c1-c1ccccc1
[1]
  inhibition: 18%

## Cc1c(-c2ccccc2)nn(-c2ccc(C(=O)O)o2)c1-c1ccccc1
[1]
  inhibition: 24%

## O=C(O)c1csc(-n2nc(-c3ccccc3)c3c2-c2ccccc2CC3)n1
[2]
  IC50: > 100 nM

## Cc1c(-c2ccccc2)nn(-c2cccc(C(=O)O)n2)c1-c1ccccc1
[1]
  inhibition: 48%

## Cc1c(-c2ccccc2)nn(-c2nc(C(=O)O)cs2)c1-c1ccc(F)cc1
[2]
  IC50: 100 nM

## Cc1c(-c2ccccc2)nn(-c2cncc(C(=O)O)c2)c1-c1ccccc1
[1]
  inhibition: 26%

Source: ChEMBL document CHEMBL3091274, “SAR-based optimization of 2-(1H-pyrazol-1-yl)-thiazole derivatives as highly potent EP1 receptor antagonists” (Bioorg Med Chem Lett, 2013)
